# Experiments:
# [1] = cited from earlier work
# Water solubility = format: physicochemical
# [2] = test system: P. aeruginosa induced bacterial pneumonia; test: P. aeruginosa induced bacterial pneumonia model, wild-type mice; format: in vivo, mouse; conditions: wild-type mice infected with P. aeruginosa; treatment 18 h after inoculation
# How it was run: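 In wild-type C57BL/6 mice, P. aeruginosa was instilled intratracheally via tracheal intubation. Test compound (10 mg/kg) was given by nasal instillation 18 h after inoculation, and lungs were collected 30 h later (48 h post-infection). Lung sections were H&E-stained; n = 5 per group; one-way ANOVA with multiple comparisons.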
# mouse lungs = test: In vivo cytotoxicity; conditions: mice, 2.5 mg/mL, 30 μl/mouse, nasal inhalation
# How it was run: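 Wild-type C57/Bl6 mice received 30 μl of a 2.5 mg/ml solution of self-assembled prodrug, or saline, by nasal inhalation. Lungs were collected 48 h later per methods (18 h per results). Tissue went to histopathology, apoptotic cell counts, immunofluorescence, and ELISA/qRT-PCR for proinflammatory cytokines. At least three mice per group; experiments repeated twice.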
# ACE2 [3] = target: T1, ACE2 (Homo sapiens, UniProt Q9BYF1); test: ACE2 activity in culture medium of Calu-3 cells; format: cell-based
# Target sequence in this assay (Q9BYF1 18-708 limits assumed): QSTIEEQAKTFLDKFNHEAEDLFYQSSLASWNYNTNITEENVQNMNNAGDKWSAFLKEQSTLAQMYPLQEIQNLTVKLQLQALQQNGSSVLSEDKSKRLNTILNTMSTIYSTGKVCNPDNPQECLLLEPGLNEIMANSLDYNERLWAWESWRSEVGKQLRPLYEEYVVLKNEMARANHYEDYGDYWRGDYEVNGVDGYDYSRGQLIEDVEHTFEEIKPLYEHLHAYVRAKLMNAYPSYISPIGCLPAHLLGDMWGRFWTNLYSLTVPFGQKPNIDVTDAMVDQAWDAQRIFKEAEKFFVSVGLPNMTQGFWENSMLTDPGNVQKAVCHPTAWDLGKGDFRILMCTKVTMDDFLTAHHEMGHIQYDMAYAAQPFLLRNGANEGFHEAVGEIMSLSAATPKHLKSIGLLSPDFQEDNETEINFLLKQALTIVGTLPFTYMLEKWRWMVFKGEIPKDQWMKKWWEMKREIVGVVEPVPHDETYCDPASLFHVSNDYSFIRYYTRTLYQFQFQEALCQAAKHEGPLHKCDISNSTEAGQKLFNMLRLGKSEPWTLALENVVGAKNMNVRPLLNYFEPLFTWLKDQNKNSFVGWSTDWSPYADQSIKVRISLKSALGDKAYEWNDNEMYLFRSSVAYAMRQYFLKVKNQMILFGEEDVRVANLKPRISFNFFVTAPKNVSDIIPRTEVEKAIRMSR
# ACE2 gene expression = test: ACE2 mRNA in Calu-3 cells by quantitative real-time PCR; format: cell-based, human; conditions: 25 μg/mL H4, varying durations
# [4] = test system: P. aeruginosa induced bacterial pneumonia; test: P. aeruginosa induced bacterial pneumonia model, global ACE2 knockout; format: in vivo, mouse; conditions: Ace2-/- mice infected with P. aeruginosa, H4 treatment, n = 3
# How it was run: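 Ace2−/− mice were given P. aeruginosa by intratracheal instillation via tracheal intubation, with test compound 18 h after inoculation and samples taken 30 h later; n = 3 per group. Endpoints: body weight at sacrifice, lung H&E, lung IFNγ, MPO immunofluorescence, and BAL flow cytometry (Fc block 20 min at 4 °C, viability dye, CD45+CD11b+Ly6G+ live cells).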
# ACE2 [5] = target: T1, ACE2; test: Activity of recombinant ACE2 with Zn chelation by DTPA; format: biochemical; conditions: 25 μg/mL H4 (200 ng/mL elsewhere in the source), 25 mM DTPA, 37 °C
# How it was run: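 Human recombinant ACE2 was incubated at 37 °C with or without test compound (25 μg/mL in methods; 200 ng/mL in legend). Free Zn was depleted with 25 mM DTPA. Activity was read by fluorogenic Mca-YVADAPK(Dnp)-OH cleavage (ex 330/em 405 nm) in MES/NaCl/ZnCl2/Brij-35 buffer, pH 6.5. Each dot is one treatment well; one-way ANOVA.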
# Target sequence in this assay (Q9BYF1 18-805): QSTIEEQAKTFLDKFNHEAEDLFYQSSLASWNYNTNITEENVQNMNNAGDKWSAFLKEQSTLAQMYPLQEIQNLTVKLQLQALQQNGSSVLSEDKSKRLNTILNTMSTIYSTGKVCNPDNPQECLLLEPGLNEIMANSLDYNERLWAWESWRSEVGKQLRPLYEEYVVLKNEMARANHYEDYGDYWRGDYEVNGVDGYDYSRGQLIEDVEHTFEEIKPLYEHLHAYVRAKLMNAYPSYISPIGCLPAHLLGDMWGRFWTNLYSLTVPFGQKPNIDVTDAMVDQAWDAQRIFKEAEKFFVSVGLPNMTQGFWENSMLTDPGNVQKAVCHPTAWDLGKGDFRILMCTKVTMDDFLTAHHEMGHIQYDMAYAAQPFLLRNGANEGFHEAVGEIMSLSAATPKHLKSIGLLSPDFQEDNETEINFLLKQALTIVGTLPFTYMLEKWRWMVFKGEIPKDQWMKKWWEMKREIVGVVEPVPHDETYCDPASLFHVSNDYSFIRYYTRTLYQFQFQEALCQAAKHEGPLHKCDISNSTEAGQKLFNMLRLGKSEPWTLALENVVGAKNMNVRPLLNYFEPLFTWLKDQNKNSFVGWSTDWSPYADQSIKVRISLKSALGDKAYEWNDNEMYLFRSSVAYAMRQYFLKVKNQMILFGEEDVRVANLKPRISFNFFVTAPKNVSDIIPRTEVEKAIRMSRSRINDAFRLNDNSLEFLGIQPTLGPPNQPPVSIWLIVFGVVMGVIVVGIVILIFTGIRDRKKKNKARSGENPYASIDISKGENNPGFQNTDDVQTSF
compound,measurement,setting,value
"CC(=O)NCC(=O)O.CC(=O)NCC(=O)O.N=C(N)c1ccc(N=NNc2ccc(C(=N)N)cc2)cc1 [DIZE, diminazene aceturate]",toxicity,[1],high toxicity
H4-Succinic Acid-Val-Val-Glu-Glu-NH2 [H4 prodrug],solubility in water compared with H4,Water solubility; photographs of aqueous solutions at 1 mg/mL (Fig. 4B),improved solubility in water
same,lung histopathology (H&E),[2],enhanced histology
same,toxicity in the lungs,mouse lungs,non-detectable toxicity
same,pro-inflammatory cytokine levels in lung tissues,mouse lungs; ELISA and qRT-PCR,no surge in pro-inflammatory cytokine levels
"Cc1ccc(S(=O)(=O)Oc2ccc3oc4c(CO)ccc(NCCN(C)C)c4c(=O)c3c2)cc1 [XNT, xanthenone]",toxicity,[1],high toxicity
C[C@]12CC[C@@H]3c4ccc(O)cc4CC[C@H]3[C@@H]1C[C@@H](O)[C@@H]2O [H4],plateau of ACE2 activity enhancement,ACE2 [3],around 50 μg/mL
same,concentration range in which ACE2 activity is notably augmented,"ACE2 [3]; 0–500 μg/ml, 18 h, 37 °C, culture medium",5 to 50 µg/mL
same,mid-effective concentration for enhancing ACE2 activity,ACE2 [3]; dose-dependent,10 to 30 µg/mL
same,dissolution in water,"Water solubility; water, 25 °C, no method or source printed",0.5 mg/mL
same,ACE2 mRNA levels,ACE2 gene expression,did not induce ACE2 gene expression
same,body weight recovery,[4],no discernible effects
same,lung histopathology (H&E),[4],no discernible effects
same,"neutrophil infiltration into the lungs (BAL flow cytometry, MPO staining)",[4],did not diminish neutrophil infiltration
same,production of MIP-2,[4],nor did it decrease the production of MIP-2
same,proinflammatory cytokine IFNγ in lung tissue,[4],no discernible effects
same,lung histopathology (H&E),[2],alleviated histopathology
same,ACE2 activity of recombinant ACE2,ACE2 [5],restore the ACE2 activity that had been inhibited by DTPA
"O=C(O)CN(CCN(CC(=O)O)CC(=O)O)CCN(CC(=O)O)CC(=O)O [DTPA, diethylenetriaminepentaacetic acid]",ACE2 activity of recombinant ACE2,ACE2 [5],substantially diminishes ACE2 activity

# From publication PMC10872764 (Journal of controlled release : official journal of the …, 2023)
